Screens (PubChem)
APP 5'UTR act – APP 5'UTR luciferase reporter activation | SH-SY5Y APP 5'UTR luciferase reporter, luminescence; zero percent = DMSO vehicle wells | activation, % at 2 µM | 190,000 compounds, 1% hits;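 active = activation above a set limit, based on mean plus 3 SD of controls, cut at about 140% in these data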
STAT1 inh – STAT1 signaling inhibition; NIH 3T3 STAT1-luciferase reporter, IFN-gamma, luminescence; 200,000 compounds, 0.35% hits; inhibition, % at 5.5 µM;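 active = inhibition above a set limit, the mean inhibition across all tested compounds plus 3 SD, cut at about 34% in these data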;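 also: 0% = IFN-gamma with DMSO and 100% = IFN-gamma with 300 µM nifuroxazide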
STAT3 act-1 – activators of IL-6 induced STAT3 signaling. U3A cells, IL-6 STAT3-luciferase reporter, luminescence; 100% = signal with IL-6 EC80 alone. activation (% of control), % at 5.6 µM. 190,000 compounds, 0.91% hits;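 active = activation above the screen-wide mean of compound activation plus 3 SD, cut at about 130% in these data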;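 also: 0% = background luminescence of wells with medium and substrate only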
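Detection: reporter luminescence signal / Assay system: STAT1-lacking human U3A cells, STAT3 luciferase reporter / Incubation: compound pre-incubation 1 h before IL-6, then 6 h stimulation at 37 °C / Control set: IL-6-only high control / Read-out: % activation relative to IL-6 control / Probe or stimulus: Interleukin-6, 33 ng/mL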
NF-kB expr up – raises NF-kB expression in human neuronal cells; NF-kB reporter expression; active compounds read high; fold change at 12.5 µM; AID 1239; 190,000 compounds, 1.6% hits; in the data active = fold change above about 3.3
STAT1 act-1 – increases IFN-gamma driven STAT1 reporter signal | NIH 3T3 STAT1-luciferase reporter, luminescence; 100% = IFN-gamma alone, no compound | activation (% of control), % at 5.5 µM | 200,000 compounds, 2.6% hits | AID 932;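 active = activation above the screen-wide mean activation plus 3 SD, cut at about 130% in these data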;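 also: raw ratio to IFN-gamma control signal so 100% means no change and 0% no light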
STAT3 inh – inhibitors of IL-6 induced STAT3 signaling. U3A cells, IL-6 STAT3-luciferase reporter, luminescence; host cell line lacks STAT1. inhibition, % at 5.5 µM. 190,000 compounds, 0.89% hits;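 active = inhibition above the mean inhibition across all screened compounds plus 3 SD, cut at about 44% in these data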;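 also: 0% = DMSO only wells and 100% = 100 µM nifuroxazide control wells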
STAT3 act-2 – confirmation of STAT3 signaling activators; shares compounds with STAT3 act-1; U3A STAT3-luciferase reporter, IL-6 potentiation, luminescence; U3A cells lack STAT1; 100 means same as IL-6 alone; potentiation (% of control), % at 5.7 µM; 1,200 compounds, 64% hits; AID 1267;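 active = percent activation of the STAT3 luciferase reporter above a set limit taken from the earlier primary screen, cut at about 130% in these data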;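 also: 0% = background signal of medium plus substrate and 100% = median of IL-6 with DMSO wells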
NFkB act STAT3ct – activates NF-kappaB, counter-screen to STAT3 activators. shares compounds with STAT3 act-1. human cells, NF-kappaB reporter activation. activation (% of control), % at 5.7 µM. 1,200 compounds, 11% hits. AID 1309; in the data active = activation above about 120%;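 also: reporter induced by TNF-alpha stimulation; 100% = median of stimulated DMSO wells and 0% = no signal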
STAT1 act-2 – activates STAT1, counter-screen to STAT3 activators. AID 1318. 1,200 compounds, 13% hits. NIH 3T3 STAT1-luciferase reporter, IFN-gamma, luminescence. shares compounds with STAT3 act-1. activation (% of control), % at 5.7 µM;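 active = activation above the solvent-only control well mean plus 3 SD, set per screening run, cut at about 120% in these data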;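 also: 100% = IFN-gamma with DMSO median signal so 100% means no change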
Active calls of the source: *; nt = no result shown. Hits are enriched below; roughly 5.1% of the tested compounds scored in any of these assays.

SMILES	APP 5'UTR act	STAT1 inh	STAT3 act-1	NF-kB expr up	STAT1 act-1	STAT3 inh	STAT3 act-2	NFkB act STAT3ct	STAT1 act-2
O=C(NC(Cc1c[nH]c2ccccc12)C(=O)N/N=C/c1cccnc1)c1cccs1 (centres undefined)	-10	-13	109	0.83	111	-3	nt	nt	nt
COc1cc2c(cc1OC)C(c1cccs1)N(C(=S)NC(C)C)CC2 (centres undefined)	40	-26	116	1.4	123	-18	nt	nt	nt
CN(C)c1ccc(P(=O)(Nc2ccccc2)N2CCOCC2)c(NC(=O)c2cccs2)c1 (centres undefined)	14	-2	136*	1	102	-43	140*	100	103
O=C(CCCSc1nc2ccccc2s1)NCc1ccco1	-3	-1	150*	0.84	101	-56	136*	101	97
CC(=O)Nc1c(C(=O)O)oc2ccc(Cl)cc12	-4	6	140*	1.1	94	-40	125	102	90
Cc1ccc(OCC(=O)N2CC(C)OC(C)C2)c([N+](=O)[O-])n1 (centres undefined)	-23	-9	109	1	108	-8	nt	nt	nt
Cc1nc(NC(=O)c2ccc(F)cc2)nc2cc3c(cc12)OCO3	9	-12	100	0.77	110	5	nt	nt	nt
CCOC(=O)N1CCC(NC(=O)c2cc3c(-c4ccc(Cl)cc4)nn(C)c3s2)CC1	12	12	151*	0.82	89	-56	124	96	90
CN1C(=O)c2ccccc2C(C(=O)NCCCN2CCCC2=O)C1c1c[nH]c2ccccc12 (centres undefined)	-10	2	152*	0.87	96	-63	136*	105	100
CCc1c(C)sc(NC(=O)Cn2nc(C(F)(F)F)c3c2CCCC3)c1C#N	1	2	124	1.4	99	-16	nt	nt	nt
O=C(Nc1c(C(=O)O)[nH]c2ccccc12)NC1CCCCC1	3	2	164*	0.97	98	-76	159*	106	106
Cc1c(Cl)cccc1NC(=O)NCc1ccncc1	4	-9	102	1.3	106	1	nt	nt	nt
COc1ccc(CCNC(=O)c2cc3ccccn3n2)c(OC)c1OC	-6	-8	104	1.3	107	4	nt	nt	nt
Cc1cc(C)c(C(=O)CN2C(=O)NC3(CCCCCC3)C2=O)cc1C	14	-26	107	1.6	122	-4	nt	nt	nt
CCCc1cc(C(=O)Nc2cc(OC)c(Cl)cc2OC)no1	1	2	166*	2	98	-74	162*	103	103
CC(C)CNc1nc(Oc2ccc(=O)[nH]n2)nc(N2CCOCC2)n1	13	0	104	0.99	98	1	nt	nt	nt
CCOC(=O)c1ccccc1N/C=C/C(=O)c1ccccc1	13	-17	104	nt	116	5	nt	nt	nt
C=CCn1c(SCC)nc2sc3c(c2c1=O)CCc1ccccc1-3	-9	-1	137*	1.2	101	-32	113	104	100
CCOC(=O)/C=C/C(=O)N1CCc2ccccc21	-2	3	111	1.1	97	-1	nt	nt	nt
Fc1ccc2nc(Nc3nc4c(F)cccc4s3)sc2c1	20	-17	140*	1.3	116	-54	169*	120	130*
COC(=O)Cn1c(C)nc2ccccc21	-4	-3	101	0.89	103	5	nt	nt	nt
c1ccc(-c2nnc(-c3ccncc3)o2)cc1	29	-28	98	1.8	117	3	nt	nt	nt
Cc1ccc2cccc(N=Cc3c(C)[nH]n(-c4ccccc4)c3=O)c2n1	-2	-5	137*	1.1	104	-51	135*	107	110
CCOC(=O)/C(C#N)=C/c1cc(C)n(-c2ccc(Br)cc2)c1C	4	-3	107	1.5	103	-1	nt	nt	nt
O=C(Cc1c[nH]c2ccccc12)Nc1nc2ccccc2[nH]1	28	0	146*	1.4	100	-51	154*	108	104
SMILES	APP 5'UTR act	STAT1 inh	STAT3 act-1	NF-kB expr up	STAT1 act-1	STAT3 inh	STAT3 act-2	NFkB act STAT3ct	STAT1 act-2
Cc1noc(C)c1S(=O)(=O)N(CC(=O)N1CCn2c1nc1ccccc12)c1ccc(C(C)C)cc1	1	0	149*	0.95	100	-55	138*	105	110
CC(C)(CSc1nncn1N)NS(=O)(=O)c1ccc(Cl)cc1	15	2	97	1.1	98	6	nt	nt	nt
Cc1ccccc1NC(=O)C(=O)NC(C)CCc1ccccc1 (centres undefined)	-11	-2	94	1.2	102	7	nt	nt	nt
CCN(CC)CCCNC(=O)c1cc2c(-c3ccc(Cl)cc3)nn(C)c2s1	3	11	161*	1.1	90	-61	156*	109	97
Cn1cccc1/C=N/NC(=O)C12CC3CC(CC(C3)C1)C2	6	-8	105	1.2	107	-6	nt	nt	nt
CCOC(=O)C1=C(NC(=S)NC(=O)c2ccccc2)c2ccccc2CC1C(C)C (centres undefined)	-6	-4	139*	3.7*	103	-41	126	74	105
CCOC(=O)c1ccc(-c2cccc(C(F)(F)F)c2)nc1C	-12	-4	93	1.7	104	18	nt	nt	nt
CCN1CCCC1CNC(=O)c1cc2c(-c3ccc(Cl)cc3)nn(C)c2s1 (centres undefined)	-1	6	170*	0.51	94	-72	156*	106	91
CC(C)C(C(=O)OCC(=O)c1ccccc1)N1C(=O)C2C3C=CC(C3)C2C1=O (centres undefined)	4	-2	113	1	101	-6	nt	nt	nt
COc1ccc(CNC(=O)CSc2nnc(C(F)(F)F)n2C)cc1	3	-3	97	1.1	101	6	nt	nt	nt
CC(C)Cc1cc(C(=O)Nc2cc(Cl)ccc2Cl)no1	-4	-1	138*	1.2	100	-41	137*	112	116
COc1cc(NC(=O)/C=C/c2ccccc2[N+](=O)[O-])cc(OC)c1	8	-13	105	1	112	-7	nt	nt	nt
CCn1c(SCc2nc3ccccc3s2)nnc1-c1cccs1	56	-19	142*	1.1	117	-40	143*	115	129*
CCN(Cc1ccccc1)C(=O)COC(=O)c1cc(=O)[nH]c2ccccc12	11	6	103	1.1	93	5	nt	nt	nt
NC(=O)C1CCN(C(=O)CCSc2ccc(Cl)cc2)CC1	-3	-15	107	1.4	114	-6	nt	nt	nt
CCN(CC)C(=O)Cn1cc(C(=O)C(=O)NCc2ccco2)c2ccccc21	-10	2	103	1.1	98	2	nt	nt	nt
